{"source": "ChEMBL document CHEMBL3616437", "about": "“Thiazole compounds with activity against Cryptococcus gattii and Cryptococcus neoformans in vitro” (Eur J Med Chem, 2015)", "key": {"[1]": {"tested_on": "Cryptococcus gattii species complex", "test": "Antifungal activity against Cryptococcus gattii 196L/03 assessed as reduction in ergosterol content at MIC after 24 hrs by spectrophotometric analysis", "type": "functional, organism-based", "conditions": "Cryptococcus bacillisporus", "outline": "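Pellet washed and weighed, then saponified in 25% ethanolic KOH at 85°C for 1 h. Extracted with water and n-heptane, read at 282 and 230 nm. Ergosterol taken from a standard curve and expressed as % of growth control.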"}, "[2]": {"tested_on": "Cryptococcus gattii species complex", "test": "Ratio of compound MIC for Cryptococcus gattii 135L/03 in presence of fluconazole to compound MIC for Cryptococcus gattii 135L/03 in absence of fluconazole by checkerboard microtiter test", "type": "functional, Cryptococcus bacillisporus", "outline": "(§1)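 Checkerboard microdilution: eight two-fold dilutions of test compound (0.11 to 15.6 µM) crossed with amphotericin B (0.025 to 3.9 µM, in DMSO) or fluconazole (0.48 to 62.5 µM, in water). Inoculum per CLSI M27-A3 in RPMI-MOPS pH 7.0, 1-5 x10^3 cells/mL. Growth 48 to 72 h. Effective MIC is the combination concentration giving complete inhibition. FICs derived from MICs in combination versus alone.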"}, "[3]": {"tested_on": "Cryptococcus gattii species complex", "test": "Ratio of compound MIC for Cryptococcus gattii 547/OTTI-97-PI-10 in presence of amphotericin B to compound MIC for Cryptococcus gattii 547/OTTI-97-PI-10 in absence of amphotericin B by checkerboard microtiter test", "type": "functional, Cryptococcus bacillisporus", "outline": "as §1"}, "Cryptococcus neoformans [4]": {"tested_on": "Cryptococcus neoformans", "test": "Ratio of compound MIC for Cryptococcus neoformans CN31 in presence of fluconazole to compound MIC for Cryptococcus neoformans CN31 in absence of fluconazole by checkerboard microtiter test", "type": "functional", "outline": "as §1"}, "Cryptococcus neoformans [5]": {"tested_on": "Cryptococcus neoformans", "test": "Ratio of compound MIC for Cryptococcus neoformans 28JF in presence of fluconazole to compound MIC for Cryptococcus neoformans 28JF in absence of fluconazole by checkerboard microtiter test", "type": "functional", "outline": "as §1"}, "[6]": {"tested_on": "Cryptococcus gattii species complex", "test": "Antifungal activity against Cryptococcus gattii ICB181 assessed as reduction in cell viability at 1.9 uM after 6 to 72 hrs by MTT assay", "type": "functional, Cryptococcus bacillisporus"}, "[7]": {"tested_on": "Cryptococcus bacillisporus", "test": "Ratio of compound MIC for Cryptococcus gattii ATCC 32608 in presence of fluconazole to compound MIC for Cryptococcus gattii ATCC 32608 in absence of fluconazole by checkerboard microtiter test", "type": "functional", "outline": "as §1"}, "[8]": {"tested_on": "Cryptococcus gattii species complex", "test": "Ratio of compound MIC for Cryptococcus gattii 196L/03 in presence of amphotericin B to compound MIC for Cryptococcus gattii 196L/03 in absence of amphotericin B by checkerboard microtiter test", "type": "functional, Cryptococcus bacillisporus", "outline": "as §1"}, "[9]": {"tested_on": "Cryptococcus gattii species complex", "test": "Ratio of compound MIC for Cryptococcus gattii L24/01 in presence of fluconazole to compound MIC for Cryptococcus gattii L24/01 in absence of fluconazole by checkerboard microtiter test", "type": "functional, Cryptococcus bacillisporus", "outline": "as §1"}, "[10]": {"tested_on": "Cryptococcus gattii species complex", "test": "Ratio of compound MIC for Cryptococcus gattii LMM818 in presence of amphotericin B to compound MIC for Cryptococcus gattii LMM818 in absence of amphotericin B by checkerboard microtiter test", "type": "functional, Cryptococcus bacillisporus", "outline": "as §1"}, "[11]": {"tested_on": "Cryptococcus gattii species complex", "test": "Antifungal activity against Cryptococcus gattii 196L/03 assessed as reduction in cell viability at 1.9 uM after 6 to 72 hrs by MTT assay", "type": "functional, Cryptococcus bacillisporus"}, "Cryptococcus neoformans [12]": {"tested_on": "Cryptococcus neoformans", "test": "Ratio of compound MIC for Cryptococcus neoformans F10 in presence of fluconazole to compound MIC for Cryptococcus neoformans F10 in absence of fluconazole by checkerboard microtiter test", "type": "functional", "outline": "as §1"}, "[13]": {"tested_on": "Cryptococcus gattii species complex", "test": "Ratio of compound MIC for Cryptococcus gattii 547/OTTI-97-PI-10 in presence of fluconazole to compound MIC for Cryptococcus gattii 547/OTTI-97-PI-10 in absence of fluconazole by checkerboard microtiter test", "type": "functional, Cryptococcus bacillisporus", "outline": "as §1"}, "[14]": {"tested_on": "Cryptococcus gattii species complex", "test": "Antifungal activity against Cryptococcus gattii L27/01 assessed as reduction in cell viability at 1.9 uM after 6 to 72 hrs by MTT assay", "type": "functional, Cryptococcus bacillisporus"}, "[15]": {"tested_on": "Cryptococcus gattii species complex", "test": "Ratio of compound MIC for Cryptococcus gattii L27/01 in presence of fluconazole to compound MIC for Cryptococcus gattii L27/01 in absence of fluconazole by checkerboard microtiter test", "type": "functional, Cryptococcus bacillisporus", "outline": "as §1"}, "[16]": {"tested_on": "Cryptococcus gattii species complex", "test": "Ratio of compound MIC for Cryptococcus gattii L28/02 in presence of fluconazole to compound MIC for Cryptococcus gattii L28/02 in absence of fluconazole by checkerboard microtiter test", "type": "functional, Cryptococcus bacillisporus", "outline": "as §1"}, "Cryptococcus neoformans [17]": {"tested_on": "Cryptococcus neoformans", "test": "Ratio of compound MIC for Cryptococcus neoformans ATCC 28957 in presence of fluconazole to compound MIC for Cryptococcus neoformans ATCC 28957 in absence of fluconazole by checkerboard microtiter test", "type": "functional", "outline": "as §1"}, "[18]": {"tested_on": "Cryptococcus gattii species complex", "test": "Ratio of compound MIC for Cryptococcus gattii 135L/03 in presence of amphotericin B to compound MIC for Cryptococcus gattii 135L/03 in absence of amphotericin B by checkerboard microtiter test", "type": "functional, Cryptococcus bacillisporus"}, "Cryptococcus neoformans [19]": {"tested_on": "Cryptococcus neoformans", "test": "Ratio of compound MIC for Cryptococcus neoformans 5396 in presence of amphotericin B to compound MIC for Cryptococcus neoformans 5396 in absence of amphotericin B by checkerboard microtiter test", "type": "functional", "outline": "as §1"}, "[20]": {"tested_on": "Cryptococcus gattii species complex", "test": "Ratio of compound MIC for Cryptococcus gattii L27/01 in presence of amphotericin B to compound MIC for Cryptococcus gattii L27/01 in absence of amphotericin B by checkerboard microtiter test", "type": "functional, Cryptococcus bacillisporus", "outline": "as §1"}, "[21]": {"tested_on": "Cryptococcus gattii species complex", "test": "Ratio of compound MIC for Cryptococcus gattii ICB181 in presence of amphotericin B to compound MIC for Cryptococcus gattii ICB181 in absence of amphotericin B by checkerboard microtiter test", "type": "functional, Cryptococcus bacillisporus", "outline": "as §1"}, "Cryptococcus neoformans [22]": {"tested_on": "Cryptococcus neoformans", "test": "Ratio of compound MIC for Cryptococcus neoformans 5396 in presence of fluconazole to compound MIC for Cryptococcus neoformans 5396 in absence of fluconazole by checkerboard microtiter test", "type": "functional", "outline": "as §1"}, "[23]": {"tested_on": "Cryptococcus gattii species complex", "test": "Antifungal activity against Cryptococcus gattii 135L/03 assessed as reduction in cell viability at 1.9 uM after 6 to 72 hrs by MTT assay", "type": "functional, Cryptococcus bacillisporus"}, "Cryptococcus neoformans [24]": {"tested_on": "Cryptococcus neoformans", "test": "Ratio of compound MIC for Cryptococcus neoformans WP in presence of amphotericin B to compound MIC for Cryptococcus neoformans WP in absence of amphotericin B by checkerboard microtiter test", "type": "functional", "outline": "as §1"}}, "note": "Calls of active or inactive are those of the source. The calls are words filed in the database; no cut-off is given here.", "data": [{"smiles": "C[C@@H]1[C@H](O)[C@@H](C)/C=C/C=C/C=C/C=C/C=C/C=C/C=C/[C@H](O[C@@H]2O[C@H](C)[C@@H](O)[C@H](N)[C@@H]2O)C[C@@H]2O[C@](O)(C[C@@H](O)C[C@@H](O)[C@H](O)CC[C@@H](O)C[C@@H](O)CC(=O)O[C@H]1C)C[C@H](O)[C@H]2C(=O)O", "note": "[AMPHOTERICIN B]", "values": [{"measurement": "Activity", "setting": "[1]", "value": "inactive"}]}, {"smiles": "COc1ccc(-c2csc(N/N=C(\\C)CCO)n2)cc1", "values": [{"measurement": "fractional inhibitory concentration index (FICI)", "setting": "[2]", "value": 2.38}, {"measurement": "fractional inhibitory concentration index (FICI)", "setting": "[3]", "value": 2.98}, {"measurement": "fractional inhibitory concentration index (FICI)", "setting": "Cryptococcus neoformans [4]", "value": 4.38}, {"measurement": "fractional inhibitory concentration index (FICI)", "setting": "Cryptococcus neoformans [5]", "value": 1.47}, {"measurement": "Activity", "setting": "[6]", "value": 90, "unit": "%"}, {"measurement": "fractional inhibitory concentration index (FICI)", "setting": "[7]", "value": 2.32}, {"measurement": "fractional inhibitory concentration index (FICI)", "setting": "[8]", "value": 9.38}, {"measurement": "fractional inhibitory concentration index (FICI)", "setting": "[9]", "value": 3.32}, {"measurement": "fractional inhibitory concentration index (FICI)", "setting": "[10]", "value": 4.98}, {"measurement": "Activity", "setting": "[11]", "value": 90, "unit": "%"}, {"measurement": "fractional inhibitory concentration index (FICI)", "setting": "Cryptococcus neoformans [12]", "value": 4.33}, {"measurement": "fractional inhibitory concentration index (FICI)", "setting": "[13]", "value": 3.31}, {"measurement": "Activity", "setting": "[14]", "value": 90, "unit": "%"}, {"measurement": "fractional inhibitory concentration index (FICI)", "setting": "[15]", "value": 2.14}, {"measurement": "fractional inhibitory concentration index (FICI)", "setting": "[16]", "value": 1.01}, {"measurement": "fractional inhibitory concentration index (FICI)", "setting": "Cryptococcus neoformans [17]", "value": 2.28}, {"measurement": "fractional inhibitory concentration index (FICI)", "setting": "[18]", "value": 4.98}, {"measurement": "fractional inhibitory concentration index (FICI)", "setting": "Cryptococcus neoformans [19]", "value": 1.58}, {"measurement": "fractional inhibitory concentration index (FICI)", "setting": "[20]", "value": 4.61}, {"measurement": "fractional inhibitory concentration index (FICI)", "setting": "[21]", "value": 9.55}, {"measurement": "fractional inhibitory concentration index (FICI)", "setting": "Cryptococcus neoformans [22]", "value": 1.32}, {"measurement": "Activity", "setting": "[23]", "value": 90, "unit": "%"}, {"measurement": "Activity", "setting": "[1]", "value": "inactive"}, {"measurement": "fractional inhibitory concentration index (FICI)", "setting": "Cryptococcus neoformans [24]", "value": 2.78}]}, {"smiles": "OC(Cn1cncn1)(Cn1cncn1)c1ccc(F)cc1F", "note": "[FLUCONAZOLE]", "values": [{"measurement": "Activity", "setting": "[1]", "value": "Active"}]}]}
